From ChEMBL document CHEMBL1142566, “Natural and synthetic 2,2-dimethylpyranocoumarins with antibacterial activity” (2005)
The source made the active and inactive calls. No cut-off for these calls is given here.

How the values were obtained:
Type in all cases: functional
Staphylococcus aureus = experiment: Antimicrobial activity against Staphylococcus aureus ATCC 25923 after 24 hrs by disk diffusion assay
Method in brief: (§1)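 Bauer-Kirby disk diffusion on trypticase Mueller-Hinton agar. Plates were seeded with ATCC reference strains to a final 10⁷ cell/mL. Test compounds were dissolved in DMSO and applied to 6 mm paper disks, with solvent-only disks as negative control. Plates were incubated 24 h at 37 °C. Inhibition zone diameter (mm) was averaged over three experiments and scored <7 (-), 7-10 (+), 11-16 (++), >16 (+++).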

[1] = system: Staphylococcus epidermidis; experiment: Antimicrobial activity against Staphylococcus epidermidis ATCC 12228 after 24 hrs by disk diffusion assay; method in brief: as §1
Pseudomonas aeruginosa = experiment: Antimicrobial activity against Pseudomonas aeruginosa ATCC 27853 after 24 hrs by disk diffusion assay; method in brief: as §1
Enterobacter cloacae = experiment: Antimicrobial activity against Enterobacter cloacae ATCC 13047 after 24 hrs by disk diffusion assay; method in brief: as §1
Escherichia coli = experiment: Antimicrobial activity against Escherichia coli ATCC 25922 after 24 hrs by disk diffusion assay; method in brief: as §1
Proteus mirabilis = experiment: Antimicrobial activity against Proteus mirabilis after 24 hrs by disk diffusion assay; method in brief: as §1
Klebsiella pneumoniae = experiment: Antimicrobial activity against Klebsiella pneumoniae ATCC 13883 after 24 hrs by disk diffusion assay; method in brief: as §1

| Compound | Activity (Staphylococcus aureus) | Activity [1] | Activity (Pseudomonas aeruginosa) | Activity (Enterobacter cloacae) | Activity (Escherichia coli) | Activity (Proteus mirabilis) | Activity (Klebsiella pneumoniae) | inhibition zone (IZ) (Staphylococcus aureus) | inhibition zone (IZ) [1] | inhibition zone (IZ) (Pseudomonas aeruginosa) | inhibition zone (IZ) (Enterobacter cloacae) | inhibition zone (IZ) (Escherichia coli) | inhibition zone (IZ) (Proteus mirabilis) | inhibition zone (IZ) (Klebsiella pneumoniae) |
| --- | --- | --- | --- | --- | --- | --- | --- | --- | --- | --- | --- | --- | --- | --- |
| CC1(C)Oc2ccc3ccc(=O)oc3c2[C@H](O)[C@H]1Br | inactive | inactive | inactive | inactive | inactive | inactive | inactive | – | – | – | – | – | – | – |
| CC1(C)C=Cc2c(ccc3ccc(=O)oc23)O1 | inactive | inactive | inactive | inactive | inactive | inactive | inactive | – | – | – | – | – | – | – |
| CC1(C)C=Cc2c(O)cc3oc(=O)ccc3c2O1 | inactive | inactive | inactive | inactive | inactive | inactive | inactive | – | – | – | – | – | – | – |
| COc1cc2c(c3oc(=O)ccc13)C(OC(C)=O)CC(C)(C)O2 (racemic) | – | – | – | – | – | – | – | 11 mm | 11 mm | <7 mm | <7 mm | <7 mm | 7 mm | <7 mm |
| COc1cc2c(c3oc(=O)ccc13)C(O)CC(C)(C)O2 (racemic) | inactive | inactive | inactive | inactive | inactive | inactive | inactive | – | – | – | – | – | – | – |
| O=c1ccc2c(O)cc(O)cc2o1 | – | – | – | – | – | – | – | 7 mm | 7 mm | 7 mm | 7 mm | 7 mm | 7 mm | 7 mm |
| CC1(C)Oc2ccc3ccc(=O)oc3c2[C@H](OC(=O)c2ccccc2)[C@H]1Br | – | – | – | – | – | – | – | 7 mm | 7 mm | 7 mm | 7 mm | 7 mm | 7 mm | 7 mm |
| CC1(C)C=Cc2c(cc(O)c3ccc(=O)oc23)O1 | inactive | inactive | inactive | inactive | inactive | inactive | inactive | – | – | – | – | – | – | – |
| CC1(C)CC(O)c2c(ccc3ccc(=O)oc23)O1 (stereo not given) | inactive | inactive | inactive | inactive | inactive | inactive | inactive | – | – | – | – | – | – | – |
| CC(=O)Oc1cc2c(c3oc(=O)ccc13)C=CC(C)(C)O2 | – | – | – | – | – | – | – | 7 mm | 7 mm | 7 mm | 7 mm | 7 mm | 7 mm | 7 mm |
| COc1cc2c(c3oc(=O)ccc13)C=CC(C)(C)O2 | – | – | – | – | – | – | – | 7 mm | 7 mm | 11 mm | 7 mm | 7 mm | 11 mm | 7 mm |
| CC(=O)OC1CC(C)(C)Oc2ccc3ccc(=O)oc3c21 (stereo not given) | inactive | inactive | inactive | inactive | inactive | inactive | inactive | – | – | – | – | – | – | – |
| CC1(C)S[C@@H]2[C@H](NC(=O)[C@H](N)c3ccc(O)cc3)C(=O)N2[C@H]1C(=O)O [AMOXICILLIN] | – | – | – | – | – | – | – | >16 mm | >16 mm | >16 mm | >16 mm | >16 mm | – | 11 mm |
| CC1(C)C=Cc2c(c3c(c4ccc(=O)oc24)OC(C)(C)C=C3)O1 [DIPETALOLACTONE] | – | – | – | – | – | – | – | 11 mm | 7 mm | 11 mm | 7 mm | 7 mm | 7 mm | 7 mm |
| O=C(O)[C@H]1/C(=C/CO)O[C@@H]2CC(=O)N21 [CLAVULANIC ACID] | – | – | – | – | – | – | – | >16 mm | >16 mm | >16 mm | >16 mm | >16 mm | – | > 16 mm |
| CC(=O)O[C@H]1c2c(ccc3ccc(=O)oc23)OC(C)(C)[C@H]1OC(C)=O | inactive | inactive | inactive | inactive | inactive | inactive | inactive | – | – | – | – | – | – | – |
| COc1cc(OC)c2ccc(=O)oc2c1 [CITROPTEN] | – | – | – | – | – | – | – | 7 mm | 11 mm | 11 mm | 7 mm | 7 mm | 7 mm | 7 mm |
| COc1cc2c(c3oc(=O)ccc13)[C@H](O)[C@@H](Br)C(C)(C)O2 (racemic) | – | – | – | – | – | – | – | 7 mm | 7 mm | 11 mm | 7 mm | 7 mm | 7 mm | 7 mm |
| COc1cc2c(c3oc(=O)ccc13)[C@H](OC(C)=O)[C@H](OC(C)=O)C(C)(C)O2 (racemic) | inactive | inactive | inactive | inactive | inactive | inactive | inactive | – | – | – | – | – | – | – |
| COc1cc2c(c3oc(=O)ccc13)[C@H](OC(=O)c1ccccc1)[C@@H](Br)C(C)(C)O2 (racemic) | – | – | – | – | – | – | – | 7 mm | 7 mm | 11 mm | 7 mm | 7 mm | 7 mm | 7 mm |
| CC1(C)Oc2ccc3ccc(=O)oc3c2[C@H](O)[C@@H]1O | inactive | inactive | inactive | inactive | inactive | inactive | inactive | – | – | – | – | – | – | – |
| COc1cc2c(c3oc(=O)ccc13)[C@H](OC(C)=O)[C@@H](Br)C(C)(C)O2 (racemic) | – | – | – | – | – | – | – | 7 mm | 11 mm | <7 mm | <7 mm | <7 mm | 7 mm | <7 mm |
| CC(=O)Oc1cc(OC(C)=O)c2ccc(=O)oc2c1 | – | – | – | – | – | – | – | 7 mm | 11 mm | 7 mm | 7 mm | 7 mm | 7 mm | 7 mm |
| CCN[C@@H]1C[C@H](N)[C@@H](O[C@H]2OC(CN)=CC[C@H]2N)[C@H](O)[C@H]1O[C@H]1OC[C@](C)(O)[C@H](NC)[C@H]1O [NETILMICIN] | – | – | – | – | – | – | – | >16 mm | >16 mm | >16 mm | >16 mm | >16 mm | – | 11 mm |
